Experimental data taken from ChEMBL document CHEMBL1275526, “Differential azole antifungal efficacies contrasted using a Saccharomyces cerevisiae strain humanized for sterol 14 alpha-demethylase at the homologous locus” (2008).
≈ marks a conversion by molar mass, not a printed value.

Assays:
Format in all cases: functional
Saccharomyces cerevisiae [1] = assay: Antifungal activity against wild-type Saccharomyces cerevisiae BY4741 assessed as accumulation of lanosterol at 8 ug/ml (reference value: 17+/- 1.22 %)
Saccharomyces cerevisiae [2] = assay: Antifungal activity against Saccharomyces cerevisiae BY4741 harboring human CYP51 by broth microdilution method
Method in brief: (§1)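 Adapted CLSI M-27A broth microdilution for S. cerevisiae, run in triplicate. Overnight cultures were diluted in YM, pH 7.0, to 2.5 x 10^3 cells/ml, with drug diluted in YM over 0 to 16 or 0 to 128 µg/ml depending on azole. Plates were incubated 48 h at 30°C. MIC was the concentration giving 80% growth inhibition.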

Saccharomyces cerevisiae [3] = assay: Antifungal activity against wild-type Saccharomyces cerevisiae BY4741 by broth microdilution method; method in brief: as §1
Saccharomyces cerevisiae [4] = assay: Antifungal activity against wild-type Saccharomyces cerevisiae BY4741 assessed as accumulation of 14-alpha-methylergosta-8,24(28)-dien-3beta-6alpha-diol at 8 ug/ml
Saccharomyces cerevisiae [5] = assay: Antifungal activity against Saccharomyces cerevisiae BY4741 assessed as growth rate at 0.5 ug/ml (reference value: 0.144%)
Saccharomyces cerevisiae [6] = assay: Antifungal activity against Saccharomyces cerevisiae BY4741 harboring human CYP51 assessed as accumulation of 14-alpha-methylergosta-8,24(28)-dien-3beta-6alpha-diol at 8 ug/ml
Saccharomyces cerevisiae [7] = assay: Antifungal activity against wild-type Saccharomyces cerevisiae BY4741 assessed as accumulation of ergosterol at 8 ug/ml (reference value: 57+/- 1.00 %)
Saccharomyces cerevisiae [8] = assay: Antifungal activity against Saccharomyces cerevisiae BY4741 harboring human CYP51 assessed as growth rate at 1 ug/ml (reference value: 0.157%); conditions: at 1 µg/mL
Saccharomyces cerevisiae [9] = assay: Antifungal activity against Saccharomyces cerevisiae BY4741 harboring human CYP51 assessed as growth rate at 2 ug/ml (reference value: 0.157%); conditions: at 2 µg/mL
Saccharomyces cerevisiae [10] = assay: Antifungal activity against Saccharomyces cerevisiae BY4741 assessed as growth rate at 16 ug/ml (reference value: 0.144%)
Saccharomyces cerevisiae [11] = assay: Antifungal activity against Saccharomyces cerevisiae BY4741 harboring human CYP51 assessed as growth rate at 0.5 ug/ml (reference value: 0.157%); conditions: at 0.5 µg/mL
Saccharomyces cerevisiae [12] = assay: Antifungal activity against Saccharomyces cerevisiae BY4741 harboring human CYP51 assessed as growth rate at 4 ug/ml (reference value: 0.157%); conditions: at 4 µg/mL
Saccharomyces cerevisiae [13] = assay: Antifungal activity against Saccharomyces cerevisiae BY4741 harboring human CYP51 assessed as accumulation of ergosterol at 8 ug/ml (reference value: 54+/- 0.82 %)
Saccharomyces cerevisiae [14] = assay: Antifungal activity against Saccharomyces cerevisiae BY4741 harboring human CYP51 assessed as growth rate at 16 ug/ml (reference value: 0.157%); conditions: at 16 µg/mL
Saccharomyces cerevisiae [15] = assay: Antifungal activity against Saccharomyces cerevisiae BY4741 assessed as growth rate at 8 ug/ml (reference value: 0.144%)
Saccharomyces cerevisiae [16] = assay: Antifungal activity against Saccharomyces cerevisiae BY4741 assessed as growth rate at 1 ug/ml (reference value: 0.144%)
Saccharomyces cerevisiae [17] = assay: Antifungal activity against Saccharomyces cerevisiae BY4741 assessed as growth rate at 2 ug/ml (reference value: 0.144%)
Saccharomyces cerevisiae [18] = assay: Antifungal activity against Saccharomyces cerevisiae BY4741 assessed as growth rate at 4 ug/ml (reference value: 0.144%)
Saccharomyces cerevisiae [19] = assay: Antifungal activity against Saccharomyces cerevisiae BY4741 harboring human CYP51 assessed as growth rate at 8 ug/ml (reference value: 0.157%); conditions: at 8 µg/mL
Saccharomyces cerevisiae [20] = assay: Antifungal activity against Saccharomyces cerevisiae BY4741 harboring human CYP51 assessed as growth rate at 0.25 ug/ml (reference value: 0.157%); conditions: at 0.25 µg/mL
Saccharomyces cerevisiae [21] = assay: Antifungal activity against wild-type Saccharomyces cerevisiae BY4741 assessed as accumulation of 14-alpha-methylergosta-8,24(28)-dien-3beta-6alpha-diol at 0.25 ug/ml
Saccharomyces cerevisiae [22] = assay: Antifungal activity against Saccharomyces cerevisiae BY4741 assessed as growth rate at 0.25 ug/ml (reference value: 0.144%)
Saccharomyces cerevisiae [23] = assay: Antifungal activity against Saccharomyces cerevisiae BY4741 harboring human CYP51 assessed as accumulation of 14-alpha-methylergosta-8,24(28)-dien-3beta-6alpha-diol at 0.25 ug/ml
Saccharomyces cerevisiae [24] = assay: Antifungal activity against wild-type Saccharomyces cerevisiae BY4741 assessed as accumulation of ergosterol at 0.25 ug/ml (reference value: 57+/- 1.00 %)
Saccharomyces cerevisiae [25] = assay: Antifungal activity against wild-type Saccharomyces cerevisiae BY4741 assessed as accumulation of lanosterol at 0.25 ug/ml (reference value: 17+/- 1.22 %)
Saccharomyces cerevisiae [26] = assay: Antifungal activity against Saccharomyces cerevisiae BY4741 harboring human CYP51 assessed as accumulation of lanosterol at 0.25 ug/ml (reference value: 23+/- 1.08 %)
Saccharomyces cerevisiae [27] = assay: Antifungal activity against Saccharomyces cerevisiae BY4741 harboring human CYP51 assessed as accumulation of ergosterol at 0.25 ug/ml (reference value: 54+/- 0.82 %)
Saccharomyces cerevisiae [28] = assay: Antifungal activity against Saccharomyces cerevisiae BY4741 harboring human CYP51 assessed as growth rate at 0.125 ug/ml (reference value: 0.157%); conditions: at 0.125 µg/mL
Saccharomyces cerevisiae [29] = assay: Antifungal activity against Saccharomyces cerevisiae BY4741 assessed as growth rate at 0.125 ug/ml (reference value: 0.144%)
Saccharomyces cerevisiae [30] = assay: Antifungal activity against wild-type Saccharomyces cerevisiae BY4741 assessed as accumulation of ergosterol at 4 ug/ml (reference value: 57+/- 1.00 %)
Saccharomyces cerevisiae [31] = assay: Antifungal activity against Saccharomyces cerevisiae BY4741 harboring human CYP51 assessed as accumulation of 14-alpha-methylergosta-8,24(28)-dien-3beta-6alpha-diol at 4 ug/ml
Saccharomyces cerevisiae [32] = assay: Antifungal activity against wild-type Saccharomyces cerevisiae BY4741 assessed as accumulation of lanosterol at 4 ug/ml (reference value: 17+/- 1.22 %)
Saccharomyces cerevisiae [33] = assay: Antifungal activity against Saccharomyces cerevisiae BY4741 harboring human CYP51 assessed as accumulation of ergosterol at 4 ug/ml (reference value: 54+/- 0.82 %)
Saccharomyces cerevisiae [34] = assay: Antifungal activity against wild-type Saccharomyces cerevisiae BY4741 assessed as accumulation of 14-alpha-methylergosta-8,24(28)-dien-3beta-6alpha-diol at 4 ug/ml
Saccharomyces cerevisiae [35] = assay: Antifungal activity against Saccharomyces cerevisiae BY4741 harboring human CYP51 assessed as accumulation of lanosterol at 4 ug/ml (reference value: 23+/- 1.08 %)
Saccharomyces cerevisiae [36] = assay: Antifungal activity against wild-type Saccharomyces cerevisiae BY4741 assessed as accumulation of 14-alpha-methylergosta-8,24(28)-dien-3beta-6alpha-diol at 16 ug/ml
Saccharomyces cerevisiae [37] = assay: Antifungal activity against Saccharomyces cerevisiae BY4741 harboring human CYP51 assessed as accumulation of lanosterol at 16 ug/ml (reference value: 23+/- 1.08 %)
Saccharomyces cerevisiae [38] = assay: Antifungal activity against wild-type Saccharomyces cerevisiae BY4741 assessed as accumulation of lanosterol at 16 ug/ml (reference value: 17+/- 1.22 %)
Saccharomyces cerevisiae [39] = assay: Antifungal activity against Saccharomyces cerevisiae BY4741 harboring human CYP51 assessed as accumulation of 14-alpha-methylergosta-8,24(28)-dien-3beta-6alpha-diol at 16 ug/ml
Saccharomyces cerevisiae [40] = assay: Antifungal activity against Saccharomyces cerevisiae BY4741 harboring human CYP51 assessed as accumulation of ergosterol at 16 ug/ml (reference value: 54+/- 0.82 %)

## CCC(C)n1ncn(-c2ccc(N3CCN(c4ccc(OCC5COC(Cn6cncn6)(c6ccc(Cl)cc6Cl)O5)cc4)CC3)cc2)c1=O (stereo not drawn) [ITRACONAZOLE]
Saccharomyces cerevisiae [1]
  Activity: 42%
Saccharomyces cerevisiae [2]
  MIC: > 128 µg/mL
Saccharomyces cerevisiae [3]
  MIC: 1 µg/mL (≈ 1.42 µM)
Saccharomyces cerevisiae [4]
  Activity: 24%
Saccharomyces cerevisiae [5]
  Activity: 0.042%
Saccharomyces cerevisiae [6]
  Activity: 5%
Saccharomyces cerevisiae [7]
  Activity: 6%
Saccharomyces cerevisiae [8]
  Activity: 0.176%
Saccharomyces cerevisiae [9]
  Activity: 0.17%
Saccharomyces cerevisiae [10]
  Activity: 0.035%
Saccharomyces cerevisiae [11]
  Activity: 0.166%
Saccharomyces cerevisiae [12]
  Activity: 0.136%
Saccharomyces cerevisiae [13]
  Activity: 52%
Saccharomyces cerevisiae [14]
  Activity: 0.136%
Saccharomyces cerevisiae [15]
  Activity: 0.036%
Saccharomyces cerevisiae [16]
  Activity: 0.042%
Saccharomyces cerevisiae [17]
  Activity: 0.044%
Saccharomyces cerevisiae [18]
  Activity: 0.039%
Saccharomyces cerevisiae [19]
  Activity: 0.164%

## C[C@@H](c1ncncc1F)[C@](O)(Cn1cncn1)c1ccc(F)cc1F [VORICONAZOLE]
Saccharomyces cerevisiae [2]
  MIC: > 128 µg/mL
Saccharomyces cerevisiae [3]
  MIC: 0.125 µg/mL (≈ 0.358 µM)
Saccharomyces cerevisiae [5]
  Activity: 0.046%
Saccharomyces cerevisiae [20]
  Activity: 0.159%
Saccharomyces cerevisiae [21]
  Activity: 24%
Saccharomyces cerevisiae [22]
  Activity: 0.046%
Saccharomyces cerevisiae [8]
  Activity: 0.156%
Saccharomyces cerevisiae [9]
  Activity: 0.154%
Saccharomyces cerevisiae [10]
  Activity: 0.039%
Saccharomyces cerevisiae [11]
  Activity: 0.153%
Saccharomyces cerevisiae [23]
  Activity: 4%
Saccharomyces cerevisiae [24]
  Activity: 10%
Saccharomyces cerevisiae [12]
  Activity: 0.154%
Saccharomyces cerevisiae [25]
  Activity: 35%
Saccharomyces cerevisiae [14]
  Activity: 0.159%
Saccharomyces cerevisiae [26]
  Activity: 27%
Saccharomyces cerevisiae [15]
  Activity: 0.043%
Saccharomyces cerevisiae [16]
  Activity: 0.039%
Saccharomyces cerevisiae [27]
  Activity: 49%
Saccharomyces cerevisiae [17]
  Activity: 0.051%
Saccharomyces cerevisiae [18]
  Activity: 0.043%
Saccharomyces cerevisiae [28]
  Activity: 0.157%
Saccharomyces cerevisiae [29]
  Activity: 0.057%
Saccharomyces cerevisiae [19]
  Activity: 0.168%

## Clc1ccccc1C(c1ccccc1)(c1ccccc1)n1ccnc1 [CLOTRIMAZOLE]
Saccharomyces cerevisiae [2]
  MIC: 8 µg/mL (≈ 23.2 µM)
Saccharomyces cerevisiae [3]
  MIC: 8 µg/mL (≈ 23.2 µM)
Saccharomyces cerevisiae [5]
  Activity: 0.11%
Saccharomyces cerevisiae [8]
  Activity: 0.173%
Saccharomyces cerevisiae [9]
  Activity: 0.169%
Saccharomyces cerevisiae [11]
  Activity: 0.162%
Saccharomyces cerevisiae [16]
  Activity: 0.123%
Saccharomyces cerevisiae [17]
  Activity: 0.088%

## CC(=O)N1CCN(c2ccc(OCC3COC(Cn4ccnc4)(c4ccc(Cl)cc4Cl)O3)cc2)CC1 (stereo not drawn) [KETOCONAZOLE]
Saccharomyces cerevisiae [2]
  MIC: 8 µg/mL (≈ 15.1 µM)
Saccharomyces cerevisiae [3]
  MIC: 1 µg/mL (≈ 1.88 µM)
Saccharomyces cerevisiae [9]
  Activity: 0.188%
Saccharomyces cerevisiae [30]
  Activity: 12%
Saccharomyces cerevisiae [12]
  Activity: 0.204%
Saccharomyces cerevisiae [31]
  Activity: 7%
Saccharomyces cerevisiae [32]
  Activity: 35%
Saccharomyces cerevisiae [15]
  Activity: 0.039%
Saccharomyces cerevisiae [33]
  Activity: 51%
Saccharomyces cerevisiae [17]
  Activity: 0.088%
Saccharomyces cerevisiae [18]
  Activity: 0.06%
Saccharomyces cerevisiae [34]
  Activity: 19%
Saccharomyces cerevisiae [35]
  Activity: 27%
Saccharomyces cerevisiae [19]
  Activity: 0.119%

## Clc1ccc(COC(Cn2ccnc2)c2ccc(Cl)cc2Cl)cc1 (stereo not drawn) [ECONAZOLE]
Saccharomyces cerevisiae [2]
  MIC: 8 µg/mL (≈ 21 µM)
Saccharomyces cerevisiae [3]
  MIC: 8 µg/mL (≈ 21 µM)
Saccharomyces cerevisiae [8]
  Activity: 0.157%
Saccharomyces cerevisiae [16]
  Activity: 0.084%

## OC(Cn1cncn1)(Cn1cncn1)c1ccc(F)cc1F [FLUCONAZOLE]
Saccharomyces cerevisiae [2]
  MIC: > 128 µg/mL
Saccharomyces cerevisiae [3]
  MIC: 8 µg/mL (≈ 26.1 µM)
Saccharomyces cerevisiae [36]
  Activity: 29%
Saccharomyces cerevisiae [10]
  Activity: 0.03%
Saccharomyces cerevisiae [37]
  Activity: 24%
Saccharomyces cerevisiae [14]
  Activity: 0.171%
Saccharomyces cerevisiae [15]
  Activity: 0.036%
Saccharomyces cerevisiae [38]
  Activity: 42%
Saccharomyces cerevisiae [39]
  Activity: 6%
Saccharomyces cerevisiae [40]
  Activity: 46%
Saccharomyces cerevisiae [19]
  Activity: 0.16%

## Clc1ccc(COC(Cn2ccnc2)c2ccc(Cl)cc2Cl)c(Cl)c1 (stereo not drawn) [MICONAZOLE]
Saccharomyces cerevisiae [2]
  MIC: 8 µg/mL (≈ 19.2 µM)
Saccharomyces cerevisiae [3]
  MIC: 8 µg/mL (≈ 19.2 µM)
Saccharomyces cerevisiae [5]
  Activity: 0.024%
Saccharomyces cerevisiae [8]
  Activity: 0.141%
Saccharomyces cerevisiae [9]
  Activity: 0.167%
Saccharomyces cerevisiae [11]
  Activity: 0.174%
Saccharomyces cerevisiae [16]
  Activity: 0.034%
Saccharomyces cerevisiae [17]
  Activity: 0.023%
